Source: ChEMBL document CHEMBL4396951, “Optimization and anti-inflammatory evaluation of methyl gallate derivatives as a myeloid differentiation protein 2 inhibitor” (Bioorg Med Chem, 2019)
Activity calls are given as the source filed them. The calls are words filed in the database; no cut-off is given here.

How the values were obtained:
Mus musculus [1] = assay: Antiinflammatory activity in oral dosed LPS-induced C57BL/6 mouse model of acute lung injury assessed as reduction in VCAM-1 mRNA expression in lung tissue after 6 hrs by qRT-PCR analysis; assay type: functional, organism-based
Summary of the method: (§1)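 Male C57BL/6 mice dosed orally with compound (10 or 20 mg/kg/day in 0.5% CMC-Na, 3 days), then LPS challenge. Lungs harvested 6 h later; RNA extracted with TRIZOL and TNF-α, IL-6, ICAM-1, VCAM-1 and MCP-1 mRNA measured by qRT-PCR.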

Mus musculus [2] = assay: Antiinflammatory activity in LPS-induced C57BL/6 mouse model of acute lung injury assessed as reduction in total cells in BALF at 10 to 20 mg/kg/day, po for 3 days followed by LPS-stimulation measured after 6 hrs by cell counting based method; assay type: functional, organism-based
Summary of the method: (§2)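 Male C57BL/6 mice (18–22 g) randomized to four groups. Compound given orally in 0.5% CMC-Na at 10 or 20 mg/kg/day for 3 consecutive days; controls received vehicle. LPS challenge; killed 6 h later. Left-lung BALF (saline 3 × 0.5 mL) centrifuged at 1000 rpm, 10 min, 4 °C: supernatant used for protein and ELISA TNF-α/IL-6, pellet for total cell count. Serum cytokines also measured by ELISA. Wet/dry ratio from middle right lobe dried at 65 °C for 72 h. Lung sections (5 μm) stained with H&E or for CD68 by IHC (citrate antigen retrieval, pH 6.5; DAB detection); n = 3.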

Peritoneal macrophage [3] = assay: Antiinflammatory activity in C57BL/6 mouse primary peritoneal macrophages assessed as inhibition of LPS-induced IL-6 production preincubated for 30 mins followed by LPS stimulation and measured after 24 hrs by sandwich ELISA; assay type: functional, cell-based
Summary of the method: (§3)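 Thioglycollate-elicited mouse peritoneal macrophages in RPMI-1640/10% FBS. Compound pretreatment for 30 min (10 μM for single-point screening, graded concentrations for dose-response), then 0.5 μg/mL LPS for 24 h. TNF-α and IL-6 in culture medium measured by sandwich ELISA and normalized to total protein in cell lysates; n = 3.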

Peritoneal macrophage [4] = assay: Antiinflammatory activity in C57BL/6 mouse primary peritoneal macrophages assessed as inhibition of LPS-induced TNFalpha mRNA expression preincubated for 30 mins followed by LPS stimulation and measured after 6 hrs by qRT-PCR analysis; assay type: functional, cell-based
Summary of the method: (§4)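 Thioglycollate-elicited peritoneal macrophages (C57BL/6 mice, 3 mL 6% thioglycollate i.p.), harvested by PBS/30 μM EDTA lavage, cultured in RPMI-1640 with 10% FBS at 37 °C, 5% CO2. Pretreatment with compound at graded concentrations for 30 min, then LPS for 6 h. TRIZOL RNA extraction; qRT-PCR with values normalized to β-actin mRNA.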

Mus musculus [5] = assay: Antiinflammatory activity in oral dosed LPS-induced C57BL/6 mouse model of acute lung injury assessed as reduction in IL-6 mRNA expression in lung tissue after 6 hrs by qRT-PCR analysis; assay type: functional, organism-based; summary of the method: as §1
Peritoneal macrophage [6] = assay: Antiinflammatory activity in C57BL/6 mouse primary peritoneal macrophages assessed as inhibition of LPS-induced IL-6 production at 10 uM preincubated for 30 mins followed by LPS stimulation and measured after 24 hrs by sandwich ELISA relative to control; assay type: functional; conditions: C57BL/6, Peritoneal macrophage; summary of the method: as §3
BEAS-2B = assay: Cytotoxicity against human BEAS2B cells up to 50 uM; assay type: cell-based
Summary of the method: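 BEAS-2B cells pretreated with compound at graded concentrations up to 50 μM for 30 min, then incubated without LPS for 24 h; compared against a DMSO group; n = 3.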

[7] = Stability of compound in pH 7.4 phosphate buffer at 20 uM measured up to 25 mins by UV-VIS spectroscopy; assay type: physicochemical; conditions: pH 7.4, 25 min
Mus musculus [8] = assay: Antiinflammatory activity in oral dosed LPS-induced C57BL/6 mouse model of acute lung injury assessed as reduction in ICAM-1 mRNA expression in lung tissue after 6 hrs by qRT-PCR analysis; assay type: functional, organism-based; summary of the method: as §1
Mus musculus [9] = species on record: Mus musculus; assay: Inhibition of MAPK in C57BL/6 mouse primary peritoneal macrophages assessed as reduction in JNK phosphorylation at 10 uM preincubated for 30 mins followed by LPS-stimulation measured after 20 mins by Western blot analysis
Summary of the method: (§5)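 Peritoneal macrophages pretreated with vehicle (DMSO) or 10 μM compound for 30 min, then 0.5 μg/mL LPS for 20 min. Total protein run on 10% SDS-PAGE and blotted to PVDF. p-JNK/JNK, p-p38/p38 and p-ERK/ERK detected by western blot and quantified by densitometry; n = 3.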

Peritoneal macrophage [10] = assay: Antiinflammatory activity in C57BL/6 mouse primary peritoneal macrophages assessed as inhibition of LPS-induced IL-6 mRNA expression preincubated for 30 mins followed by LPS stimulation and measured after 6 hrs by qRT-PCR analysis; assay type: functional, cell-based; summary of the method: as §4
Mus musculus [11] = assay: Antiinflammatory activity in LPS-induced C57BL/6 mouse model of acute lung edema assessed as decrease in lung wet/dry ratio at 20 mg/kg/day, po for 3 days followed by LPS-stimulation measured after 6 hrs; assay type: functional, organism-based; summary of the method: as §2
Mus musculus [12] = assay: Antiinflammatory activity in LPS-induced C57BL/6 mouse model of acute lung injury assessed as restoration of normal alveolar structure at 10 to 20 mg/kg/day, po for 3 days followed by LPS-stimulation measured after 6 hrs by haematoxylin and eosin staining-based light microscopic analysis; assay type: functional, organism-based; summary of the method: as §2
Mus musculus [13] = assay: Antiinflammatory activity in oral dosed LPS-induced C57BL/6 mouse model of acute lung injury assessed as reduction in TNFalpha levels in BALF for 3 days followed by LPS-stimulation measured after 6 hrs; assay type: functional, organism-based; summary of the method: as §2
Peritoneal macrophage [14] = assay: Antiinflammatory activity in C57BL/6 mouse primary peritoneal macrophages assessed as inhibition of LPS-induced TNFalpha production at 10 uM preincubated for 30 mins followed by LPS stimulation and measured after 24 hrs by sandwich ELISA relative to control; assay type: functional; conditions: C57BL/6, Peritoneal macrophage; summary of the method: as §3
Mus musculus [15] = assay: Antiinflammatory activity in oral dosed LPS-induced C57BL/6 mouse model of acute lung injury assessed as reduction in MCP-1 mRNA expression in lung tissue after 6 hrs by qRT-PCR analysis; assay type: functional, organism-based; summary of the method: as §1
Mus musculus [16] = assay: Antiinflammatory activity in oral dosed LPS-induced C57BL/6 mouse model of acute lung injury assessed as reduction in TNFalpha levels in serum for 3 days followed by LPS-stimulation measured after 6 hrs; assay type: functional, organism-based; summary of the method: as §2
Mus musculus [17] = assay: Antiinflammatory activity in oral dosed LPS-induced C57BL/6 mouse model of acute lung injury assessed as reduction in IL-6 levels in serum for 3 days followed by LPS-stimulation measured after 6 hrs; assay type: functional, organism-based; summary of the method: as §2
Peritoneal macrophage [18] = assay: Antiinflammatory activity in C57BL/6 mouse primary peritoneal macrophages assessed as inhibition of LPS-induced ICAM1 mRNA expression preincubated for 30 mins followed by LPS stimulation and measured after 6 hrs by qRT-PCR analysis; assay type: functional, cell-based; summary of the method: as §4
Mus musculus [19] = assay: Antiinflammatory activity in oral dosed LPS-induced C57BL/6 mouse model of acute lung injury assessed as reduction in TNF-alpha mRNA expression in lung tissue after 6 hrs by qRT-PCR analysis; assay type: functional, organism-based; summary of the method: as §1
Mus musculus [20] = species on record: Mus musculus; assay: Inhibition of MAPK in C57BL/6 mouse primary peritoneal macrophages assessed as reduction in P38 phosphorylation at 10 uM preincubated for 30 mins followed by LPS-stimulation measured after 20 mins by Western blot analysis; summary of the method: as §5
Mus musculus [21] = assay: Antiinflammatory activity in oral dosed LPS-induced C57BL/6 mouse model of acute lung injury assessed as reduction in IL-6 levels in BALF for 3 days followed by LPS-stimulation measured after 6 hrs; assay type: functional, organism-based; summary of the method: as §2
Mus musculus [22] = assay: Antiinflammatory activity in LPS-induced C57BL/6 mouse model of acute lung injury assessed as reduction in macrophage infiltration by measuring CD68 expression at 10 to 20 mg/kg/day, po for 3 days followed by LPS-stimulation measured after 6 hrs by immunohistochemistry; assay type: functional, organism-based; summary of the method: as §2
Peritoneal macrophage [23] = assay: Antiinflammatory activity in C57BL/6 mouse primary peritoneal macrophages assessed as inhibition of LPS-induced TNFalpha production preincubated for 30 mins followed by LPS stimulation and measured after 24 hrs by sandwich ELISA; assay type: functional, cell-based; summary of the method: as §3
Mus musculus [24] = species on record: Mus musculus; assay: Inhibition of MAPK in C57BL/6 mouse primary peritoneal macrophages assessed as reduction in ERK phosphorylation at 10 uM preincubated for 30 mins followed by LPS-stimulation measured after 20 mins by Western blot analysis; summary of the method: as §5
Peritoneal macrophage [25] = assay: Antiinflammatory activity in C57BL/6 mouse primary peritoneal macrophages assessed as inhibition of LPS-induced VCAM1 mRNA expression preincubated for 30 mins followed by LPS stimulation and measured after 6 hrs by qRT-PCR analysis; assay type: functional, cell-based; summary of the method: as §4
Mus musculus [26] = assay: Antiinflammatory activity in LPS-induced C57BL/6 mouse model of acute lung injury assessed as reduction in total protein levels in BALF at 10 to 20 mg/kg/day, po for 3 days followed by LPS-stimulation measured after 6 hrs; assay type: functional, organism-based; summary of the method: as §2
Peritoneal macrophage [27] = assay: Antiinflammatory activity in C57BL/6 mouse primary peritoneal macrophages assessed as inhibition of LPS-induced MCP1 mRNA expression preincubated for 30 mins followed by LPS stimulation and measured after 6 hrs by qRT-PCR analysis; assay type: functional, cell-based; summary of the method: as §4

## O=C(Nc1ccc2c(c1)CCC2)c1cc(O)c(O)c(O)c1
Mus musculus [1]
  Activity: Active
Mus musculus [2]
  Activity: Active
Peritoneal macrophage [3]
  inhibition: Dose-dependent effect
Peritoneal macrophage [3]; C57BL/6, Peritoneal macrophage
  IC50: 702 nM
Peritoneal macrophage [4]
  inhibition: Dose-dependent effect
Mus musculus [5]
  Activity: Active
Peritoneal macrophage [6]
  inhibition at 10 µM: 89%
BEAS-2B
  Activity: Non-Toxic
[7]
  Stability: Stable
Mus musculus [8]
  Activity: Active
Mus musculus [9]
  inhibition: Active
Peritoneal macrophage [10]
  inhibition: Dose-dependent effect
Mus musculus [11]
  Activity: Active
Mus musculus [12]
  Activity: Active
Mus musculus [13]
  inhibition: Dose-dependent effect
Peritoneal macrophage [14]
  inhibition at 10 µM: 72.2%
Mus musculus [15]
  Activity: Active
Mus musculus [16]
  inhibition: Dose-dependent effect
Mus musculus [17]
  inhibition: Dose-dependent effect
Peritoneal macrophage [18]
  inhibition: Dose-dependent effect
Mus musculus [19]
  Activity: Active
Mus musculus [20]
  inhibition: Active
Mus musculus [21]
  inhibition: Dose-dependent effect
Mus musculus [22]
  Activity: Active
Peritoneal macrophage [23]
  inhibition: Dose-dependent effect
Peritoneal macrophage [23]; C57BL/6, Peritoneal macrophage
  IC50: 1230 nM
Mus musculus [24]
  inhibition: Active
Peritoneal macrophage [25]
  inhibition: Dose-dependent effect
Mus musculus [26]
  Activity: Active
Peritoneal macrophage [27]
  inhibition: Dose-dependent effect
